Several values for one entry are separate records, joined by “and”; a condition that tells them apart may be missing. Identical values can stand only once.
Legend:
Type in all cases: toxicity, cell-based
Fibroblast [1] = assay: Multiplex assay against human fibroblast; details: 10 µM, compound concentration 10 uM
How it was run: (§1)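 Tubulin, mitochondrial-mass and membrane-permeability phenotypes are per cents of healthy-nucleus cells. Cells were gated by CellPathfinder machine learning into Hoechst high-intensity objects or normal cells, normal cells into healthy, pyknosed or fragmented nuclei, and pyknosed cells into mitotic or apoptotic. Before that, live cells stained at seeding with Hoechst33342, BioTracker Green Microtubule Cytoskeleton Dye, MitoTracker Red and Annexin V Alexa Fluor 680 were imaged on a CQ1 microscope at 37°C and 5% CO2 after compound addition.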

HEK-293T [2] = assay: Multiplex assay against HEK293T; details: human, 10 µM, compound concentration 10 uM; how it was run: as §1;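 on Population Tubulin-Different-Phenotype (%): share of the cells with healthy nuclei that show this phenotype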
U2OS [3] = assay: Multiplex assay against U2OS; details: human, 10 µM, compound concentration 10 uM; how it was run: as §1
HEK-293T [4] = assay: Incucyte cell viability with HEK293T; details: human, 10 µM, compound concentration 10 uM; further: filed as whole numbers so only -1 and 0 and 1 occur
Fibroblast [5] = assay: Incucyte cell viability with human fibroblast; details: 10 µM, compound concentration 10 uM; further: filed as whole numbers so only -1 and 0 and 1 occur
U2OS [6] = assay: Incucyte cell viability with U2OS; details: human, 10 µM, compound concentration 10 uM; further: filed as whole numbers so only -1 and 0 and 1 occur
[7] = 0 h, replicate number 1, timepoint 0 hours
[8] = 12 h, replicate number 1, timepoint 12 hours
[9] = 18 h, replicate number 1, timepoint 18 hours
[10] = 24 h, replicate number 1, timepoint 24 hours

CN1CCN(Cc2ccc(-c3cnc4[nH]cc(-c5ccc6[nH]ccc6c5)c4c3)cc2)CC1
Population Apoptotic (%) (Fibroblast [1]; 12 h, replicate 1): 47% and 85% | Population Fragmented Nuclei (%) (Fibroblast [1]; 12 h, replicate 1): 27% and 39% and 35% | Population Hoechst High Intensity Objects (%) (Fibroblast [1]; 12 h, replicate 1): 8% and 16% and 10% | Population Normal (%) (Fibroblast [1]; 12 h, replicate 1): 91% and 83% and 89% | Total Cell Count (Fibroblast [1]; 12 h, replicate 1): 208 and 291 and 107 | Population Apoptotic (%) (Fibroblast [1]; 12 h, replicate 2): 50% and 73% | Population Mitotic Cells (%) (Fibroblast [1]; 12 h, replicate 2): 50% and 26% | Population Normal (%) (Fibroblast [1]; 12 h, replicate 2): 69% and 64% and 94% | Total Cell Count (Fibroblast [1]; 12 h, replicate 2): 113 and 71 and 76 | Population Apoptotic (%) (Fibroblast [1]; 24 h, replicate 1): 73% and 68% and 81% | Population Fragmented Nuclei (%) (Fibroblast [1]; 24 h, replicate 1): 50% and 59% and 47% | Population Hoechst High Intensity Objects (%) (Fibroblast [1]; 24 h, replicate 1): 16% and 23% and 25% | Population Mitotic Cells (%) (Fibroblast [1]; 24 h, replicate 1): 26% and 31% and 18% | Population Normal (%) (Fibroblast [1]; 24 h, replicate 1): 83% and 76% and 75% | Population Apoptotic (%) (Fibroblast [1]; 24 h, replicate 2): 50% and 100% | Population Healthy Nuclei (%) (Fibroblast [1]; 24 h, replicate 2): 24% and 25% and 11% | Population Hoechst High Intensity Objects (%) (Fibroblast [1]; 24 h, replicate 2): 26% and 33% and 52% | Population Normal (%) (Fibroblast [1]; 24 h, replicate 2): 73% and 66% and 47% | Total Cell Count (Fibroblast [1]; 24 h, replicate 2): 136 and 91 and 73 | Population Fragmented Nuclei (%) (Fibroblast [1]; 48 h, replicate 1): 75% | Population Healthy Nuclei (%) (Fibroblast [1]; 48 h, replicate 1): 13% | Population Hoechst High Intensity Objects (%) (Fibroblast [1]; 48 h, replicate 1): 28% | Population Membrane Permeable-Phenotype (%) (Fibroblast [1]; 48 h, replicate 1): 41% | Population Normal (%) (Fibroblast [1]; 48 h, replicate 1): 71% | Population Pyknosed Nuclei (%) (Fibroblast [1]; 48 h, replicate 1): 10% | Population Tubulin-Different-Phenotype (%) (Fibroblast [1]; 48 h, replicate 1): 58% | Total Cell Count (Fibroblast [1]; 48 h, replicate 1): 121 | Population Apoptotic (%) (Fibroblast [1]; 48 h, replicate 2): 100% | Population Fragmented Nuclei (%) (Fibroblast [1]; 48 h, replicate 2): 79% | Population Healthy Nuclei (%) (Fibroblast [1]; 48 h, replicate 2): 11% | Population Hoechst High Intensity Objects (%) (Fibroblast [1]; 48 h, replicate 2): 40% | Population Membrane Permeable-Phenotype (%) (Fibroblast [1]; 48 h, replicate 2): 0% | Population Mitochondria Different-Phenotype (%) (Fibroblast [1]; 48 h, replicate 2): 0% | Population Mitotic Cells (%) (Fibroblast [1]; 48 h, replicate 2): 0% | Population Normal (%) (Fibroblast [1]; 48 h, replicate 2): 59% | Population Pyknosed Nuclei (%) (Fibroblast [1]; 48 h, replicate 2): 8% | Population Tubulin-Different-Phenotype (%) (Fibroblast [1]; 48 h, replicate 2): 50% | Total Cell Count (Fibroblast [1]; 48 h, replicate 2): 57 | Population Fragmented Nuclei (%) (HEK-293T [2]; 12 h, replicate 1): 11% and 13% and 21% | Population Hoechst High Intensity Objects (%) (HEK-293T [2]; 12 h, replicate 1): 16% and 24% and 18% | Population Membrane Permeable-Phenotype (%) (HEK-293T [2]; 12 h, replicate 1): 20% and 12% and 28% | Population Normal (%) (HEK-293T [2]; 12 h, replicate 1): 83% and 75% and 81% | Population Pyknosed Nuclei (%) (HEK-293T [2]; 12 h, replicate 1): 59% and 81% | Population Membrane Permeable-Phenotype (%) (HEK-293T [2]; 12 h, replicate 2): 0% and 15% | Population Normal (%) (HEK-293T [2]; 12 h, replicate 2): 87% and 97% | Population Tubulin-Different-Phenotype (%) (HEK-293T [2]; 12 h, replicate 2): 66% and 53% and 95% | Population Fragmented Nuclei (%) (HEK-293T [2]; 24 h, replicate 1): 16% | Population Hoechst High Intensity Objects (%) (HEK-293T [2]; 24 h, replicate 1): 29% and 32% and 15% | Population Membrane Permeable-Phenotype (%) (HEK-293T [2]; 24 h, replicate 1): 11% and 15% | Population Normal (%) (HEK-293T [2]; 24 h, replicate 1): 70% and 67% and 84% | Population Membrane Permeable-Phenotype (%) (HEK-293T [2]; 24 h, replicate 2): 0% and 8% and 9% | Population Normal (%) (HEK-293T [2]; 24 h, replicate 2): 78% and 93% | Population Apoptotic (%) (HEK-293T [2]; 48 h, replicate 1): 90% | Population Fragmented Nuclei (%) (HEK-293T [2]; 48 h, replicate 1): 29% | Population Healthy Nuclei (%) (HEK-293T [2]; 48 h, replicate 1): 3% | Population Hoechst High Intensity Objects (%) (HEK-293T [2]; 48 h, replicate 1): 31% | Population Membrane Permeable-Phenotype (%) (HEK-293T [2]; 48 h, replicate 1): 0% | Population Mitotic Cells (%) (HEK-293T [2]; 48 h, replicate 1): 9% | Population Normal (%) (HEK-293T [2]; 48 h, replicate 1): 68% | Population Pyknosed Nuclei (%) (HEK-293T [2]; 48 h, replicate 1): 66% | Population Tubulin-Different-Phenotype (%) (HEK-293T [2]; 48 h, replicate 1): 80% | Total Cell Count (HEK-293T [2]; 48 h, replicate 1): 216 | Population Apoptotic (%) (HEK-293T [2]; 48 h, replicate 2): 96% | Population Fragmented Nuclei (%) (HEK-293T [2]; 48 h, replicate 2): 17% | Population Healthy Nuclei (%) (HEK-293T [2]; 48 h, replicate 2): 7% | Population Hoechst High Intensity Objects (%) (HEK-293T [2]; 48 h, replicate 2): 18% | Population Membrane Permeable-Phenotype (%) (HEK-293T [2]; 48 h, replicate 2): 22% | Population Mitochondria Different-Phenotype (%) (HEK-293T [2]; 48 h, replicate 2): 100% | Population Mitotic Cells (%) (HEK-293T [2]; 48 h, replicate 2): 3% | Population Normal (%) (HEK-293T [2]; 48 h, replicate 2): 81% | Population Pyknosed Nuclei (%) (HEK-293T [2]; 48 h, replicate 2): 75% | Population Tubulin-Different-Phenotype (%) (HEK-293T [2]; 48 h, replicate 2): 100% | Total Cell Count (HEK-293T [2]; 48 h, replicate 2): 158 | Population Apoptotic (%) (U2OS [3]; 12 h, replicate 1): 81% and 75% | Population Hoechst High Intensity Objects (%) (U2OS [3]; 12 h, replicate 1): 11% and 4% and 8% | Population Membrane Permeable-Phenotype (%) (U2OS [3]; 12 h, replicate 1): 87% and 74% and 69% | Population Mitochondria Different-Phenotype (%) (U2OS [3]; 12 h, replicate 1): 64% and 37% | Population Mitotic Cells (%) (U2OS [3]; 12 h, replicate 1): 18% and 24% and 25% | Population Normal (%) (U2OS [3]; 12 h, replicate 1): 88% and 95% and 91% | Total Cell Count (U2OS [3]; 12 h, replicate 1): 171 and 167 and 190 | Population Fragmented Nuclei (%) (U2OS [3]; 12 h, replicate 2): 17% and 14% and 13% | Population Hoechst High Intensity Objects (%) (U2OS [3]; 12 h, replicate 2): 6% and 15% | Population Membrane Permeable-Phenotype (%) (U2OS [3]; 12 h, replicate 2): 40% and 72% and 63% | Population Mitochondria Different-Phenotype (%) (U2OS [3]; 12 h, replicate 2): 100% and 96% and 36% | Population Normal (%) (U2OS [3]; 12 h, replicate 2): 94% and 84% | Total Cell Count (U2OS [3]; 12 h, replicate 2): 76 and 116 and 120 | Population Apoptotic (%) (U2OS [3]; 24 h, replicate 1): 98% and 93% and 64% | Population Membrane Permeable-Phenotype (%) (U2OS [3]; 24 h, replicate 1): 100% and 90% and 39% | Population Normal (%) (U2OS [3]; 24 h, replicate 1): 90% and 76% and 93% | Total Cell Count (U2OS [3]; 24 h, replicate 1): 166 and 199 and 279 | Population Apoptotic (%) (U2OS [3]; 24 h, replicate 2): 95% and 100% and 66% | Population Membrane Permeable-Phenotype (%) (U2OS [3]; 24 h, replicate 2): 40% | Population Mitochondria Different-Phenotype (%) (U2OS [3]; 24 h, replicate 2): 39% | Population Normal (%) (U2OS [3]; 24 h, replicate 2): 81% and 66% and 89% | Population Tubulin-Different-Phenotype (%) (U2OS [3]; 24 h, replicate 2): 18% | Total Cell Count (U2OS [3]; 24 h, replicate 2): 122 and 91 and 140 | Population Apoptotic (%) (U2OS [3]; 48 h, replicate 1): 100% | Population Fragmented Nuclei (%) (U2OS [3]; 48 h, replicate 1): 31% | Population Healthy Nuclei (%) (U2OS [3]; 48 h, replicate 1): 2% | Population Hoechst High Intensity Objects (%) (U2OS [3]; 48 h, replicate 1): 14% | Population Membrane Permeable-Phenotype (%) (U2OS [3]; 48 h, replicate 1): 66% | Population Mitochondria Different-Phenotype (%) (U2OS [3]; 48 h, replicate 1): 100% | Population Mitotic Cells (%) (U2OS [3]; 48 h, replicate 1): 0% | Population Normal (%) (U2OS [3]; 48 h, replicate 1): 85% | Population Pyknosed Nuclei (%) (U2OS [3]; 48 h, replicate 1): 66% | Population Tubulin-Different-Phenotype (%) (U2OS [3]; 48 h, replicate 1): 100% | Total Cell Count (U2OS [3]; 48 h, replicate 1): 148 | Population Fragmented Nuclei (%) (U2OS [3]; 48 h, replicate 2): 8% | Population Healthy Nuclei (%) (U2OS [3]; 48 h, replicate 2): 64% | Population Hoechst High Intensity Objects (%) (U2OS [3]; 48 h, replicate 2): 24% | Population Membrane Permeable-Phenotype (%) (U2OS [3]; 48 h, replicate 2): 100% | Population Normal (%) (U2OS [3]; 48 h, replicate 2): 75% | Population Pyknosed Nuclei (%) (U2OS [3]; 48 h, replicate 2): 27% | Population Tubulin-Different-Phenotype (%) (U2OS [3]; 48 h, replicate 2): 95% | Total Cell Count (U2OS [3]; 48 h, replicate 2): 80 | Growth Rate (HEK-293T [4]; [7]): 0 | Growth Rate (HEK-293T [4]; 6 h, replicate number 2, timepoint 6 hours): 0 | Growth Rate (HEK-293T [4]; [8]): 0 | Growth Rate (HEK-293T [4]; [9]): 0 | Growth Rate (HEK-293T [4]; [10]): 0 | Growth Rate (Fibroblast [5]; [7]): 0 | Growth Rate (Fibroblast [5]; [8]): 0 | Growth Rate (Fibroblast [5]; [9]): 0 | Growth Rate (Fibroblast [5]; [10]): 0 | Growth Rate (U2OS [6]; 0 h, replicate number 2, timepoint 0 hours): 0 | Growth Rate (U2OS [6]; [8]): 1 | Growth Rate (U2OS [6]; [9]): 0 | Growth Rate (U2OS [6]; [10]): 0
